The assay can be described thus: Vasodilatory effect in pig pulmonary artery assessed as inhibition of PGF2-alpha-induced contraction. In kind it is functional, tissue-based, Sus scrofa. The following applies: for pD2: Sus scrofa. A digest of the protocol:
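Porcine lungs from slaughterhouse; small pulmonary artery branches cut into rings (2–3 mm long, 1.5–2 mm diameter), tension measured in organ baths. Rings precontracted with PGF2α; test compounds added cumulatively at contraction plateau (up to 1 mM), DMSO as solvent. Endothelium checked by 10 nM bradykinin relaxation; denuded rings by gentle rubbing, pretreated with 0.2 mM L-NAME. Potency expressed as pD2.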

In general, EC50 refers to the concentration needed to bring the measured effect to its halfway point.

Turning to `CC(C)CO[N+](=O)[O-]`, the EC50 was determined as 87.7 µM and the pD2 amounted to 4.01.
`O=[N+]([O-])OCC(CO[N+](=O)[O-])O[N+](=O)[O-]` [NITROGLYCERIN]: the EC50 came out at 0.0356 µM and the pD2 turned out to be 7.44.
Regarding `O=[N+]([O-])OCCS(=O)(=O)O`, the concentration giving a half-maximal response (EC50) stood at 33.5 µM and the pD2 is 4.48.
In the case of `CC(O[N+](=O)[O-])C(=O)c1ccccc1` (stereo unspecified), the half-maximal effective concentration (EC50) was 1.54 µM and the pD2 came out at 5.81.
For `O=[N+]([O-])OCc1ccccc1` the same measures were 0.412 µM and 6.34.
For `O=[N+]([O-])OCC(CO)(CO)CO` [PENTAERYTHRITYL MONONITRATE] the same measures were 72.5 µM and 4.14.
For `O=[N+]([O-])O[C@H]1CO[C@H]2[C@@H]1OC[C@H]2O[N+](=O)[O-]` [ISOSORBIDE DINITRATE], the EC50 was 0.424 µM and the pD2 came out at 6.37.
As for `NCCO[N+](=O)[O-]` [AMINOETHYL NITRATE], the 50% effective concentration (EC50) amounted to 0.0315 µM and the pD2 is 7.5.
The corresponding values for `CC(C)(CO[N+](=O)[O-])C(=O)O` are 14.7 µM and 4.83.
The corresponding values for `CCCCO[N+](=O)[O-]` are 141 µM and 3.85.
For `COC(=O)CCO[N+](=O)[O-]` the same measures were 1.03 µM and 5.99.
On to `O=[N+]([O-])OC1COC2C(O)COC12` (stereo unspecified), for which the 50% effective concentration (EC50) came out at 33.2 µM and the pD2 came out at 4.48.
The corresponding values for `O=C(O)CCO[N+](=O)[O-]` are 9.56 µM and 5.02.

The values above are taken from ChEMBL document CHEMBL1140479, “NO donors. Part 16: investigations on structure-activity relationships of organic mononitrates reveal 2-nitrooxyethylammoniumnitrate as a high potent vasodilator” (Bioorg Med Chem Lett, 2007).
